According to ChEMBL document CHEMBL3124900, “Discovery and early clinical evaluation of BMS-605339, a potent and orally efficacious tripeptidic acylsulfonamide NS3 protease inhibitor for the treatment of hepatitis C virus infection” (J Med Chem, 2014):
pEC50, pIC50: −log10 of the molar value.

Assays:
[1] = Apparent terminal half life in Sprague-Dawley rat at 5 mg/kg, iv by LC/MS/MS analysis; assay type: ADME, organism-based; parameters: dose 5 mg/kg, route intravenous; conditions: in vivo, read-out: betat1/2(app) (converted)
[2] = Whole body plasma clearance in Sprague-Dawley rat at 5 mg/kg, iv by LC/MS/MS analysis; assay type: ADME, organism-based; parameters: dose 5 mg/kg, route intravenous
[3] = test system: Hepatitis C virus; experiment: Antiviral activity against Hepatitis C virus genotype 1b Con1 after 4 days by cell-based replicon assay; assay type: functional, organism-based, Hepacivirus hominis; conditions: isolate Con1, 96 h
[4] = Inhibition of Hepatitis C virus genotype 1a H77 recombinant NS3/4A protease expressed in Escherichia coli BL21 (DE3) cell using Ac-Asp-Glu-Asp(EDANS)-Glu-Glu-Abu[C(O)-O]-Ala-Ser-Lys(DABCYL)-NH2 as substrate by FRET assay; parameters: species or system Hepatitis C virus (isolate H77)
[5] = Cytotoxicity against human HuH7 cells; assay type: cell-based; conditions: Huh-7 cells
[6] = Oral bioavailability in Sprague-Dawley rat at 15 mg/kg administered via gavage by LC/MS/MS analysis; assay type: ADME, organism-based; conditions: in vivo
[7] = AUC in Sprague-Dawley rat at 15 mg/kg, po administered via gavage by LC/MS/MS analysis; assay type: ADME, organism-based; parameters: dose 15 mg/kg, route oral; conditions: plasma
[8] = test system: Plasma; experiment: (§1) AUC in intraduodenally dosed Sprague-Dawley rat plasma measured over 4 hrs by LC/MS/MS analysis; assay type: ADME, organism-based; parameters: time < 4 hr, route intraduodenal; conditions: in vivo, other, 4 h, BLD = below limit of detection
Outline: (§2)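 Abbreviated rat screen: surgically prepared rats were dosed intraduodenally. Plasma was sampled over 4 h, and liver was collected at the 4 h end point. Plasma was precipitated with two volumes of ACN plus internal standard. Liver was weighed and homogenized in 2 volumes of 20% Hanks buffered salt solution/80% ACN. Both were quantified by LC/MS/MS.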

[9] = test system: Liver; experiment: Drug uptake in intraduodenally dosed Sprague-Dawley rat liver measured per gm of tissue over 4 hrs by LC/MS/MS analysis; assay type: ADME, organism-based; conditions: in vivo, other; outline: as §2
[10] = as §1; assay type: ADME, organism-based; parameters: time < 4 hr, route intraduodenal; conditions: Sprague-Dawley, plasma; outline: as §2
[11] = Plasma concentration in Sprague-Dawley rat at 20 mg/kg, po administered via gavage measured after 8 hrs by LC/MS/MS analysis; assay type: ADME, organism-based; parameters: dose 20 mg/kg, route oral
[12] = Drug uptake in Sprague-Dawley rat liver at 20 mg/kg, po administered via gavage measured after 8 hrs by LC/MS/MS analysis; assay type: ADME, organism-based; parameters: dose 20 mg/kg, route oral; conditions: read-out: Drug uptake
[13] = Drug uptake in Sprague-Dawley rat liver at 20 mg/kg, po administered via gavage measured after 4 hrs by LC/MS/MS analysis; assay type: ADME, organism-based; parameters: dose 20 mg/kg, route oral; conditions: read-out: Drug uptake
[14] = Plasma concentration in Sprague-Dawley rat at 20 mg/kg, po administered via gavage measured after 4 hrs by LC/MS/MS analysis; assay type: ADME, organism-based; parameters: dose 20 mg/kg, route oral
[15] = Half life in dog liver microsomes at 3 uM by LC/MS/MS analysis; assay type: ADME, Canis lupus familiaris
Outline: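 Pooled liver microsomes were run in triplicate per species. Each incubation held 3 μM test compound in 0.1 M potassium phosphate pH 7.4 at 37 °C, with 0.9 mg/mL microsomal protein, 0.033 mM MgCl2 and an NADPH-regenerating system. Proteins were precipitated with two volumes of ACN containing internal standard, and supernatants were analysed by LC/MS/MS.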

[16] = Whole body plasma clearance in Beagle dog at 3 mg/kg, iv by LC/MS/MS analysis; assay type: ADME, organism-based, Canis lupus familiaris; parameters: dose 3 mg/kg, route intravenous
[17] = Apparent terminal half life in Beagle dog at 3 mg/kg, iv by LC/MS/MS analysis; assay type: ADME, organism-based, Canis lupus familiaris; parameters: dose 3 mg/kg, route intravenous; conditions: in vivo, read-out: betat1/2(app) (converted)
[18] = AUC in Beagle dog at 3 mg/kg by LC/MS/MS analysis; assay type: ADME, organism-based, Canis lupus familiaris; parameters: dose 3 mg/kg; conditions: plasma
[19] = AUC in Sprague-Dawley rat at 20 mg/kg, po administered via gavage by LC/MS/MS analysis; assay type: ADME, organism-based; parameters: dose 20 mg/kg, route oral; conditions: plasma

| half-life [1] [h] | clearance [2] [mL/min/kg] | pEC50 [3] | pIC50 [4] | bioavailability [6] [%] | AUC [7] [µM·h] | AUC [8] | Drug uptake ([9]; BLD = below limit of detection) | AUC at 4 h [10] [µM·h] | Drug uptake [9] [ng] | Compound | CC50 [5] [nM] | concentration at 8 h [11] [nM] | concentration at 8 h [12] [nM] | concentration at 4 h [13] [nM] | concentration at 4 h [14] [nM] | half-life at 3 µM [15] [h] | clearance [16] [mL/min/kg] | half-life [17] [h] | AUC [18] [µM·h] | AUC [19] [µM·h] |
| --- | --- | --- | --- | --- | --- | --- | --- | --- | --- | --- | --- | --- | --- | --- | --- | --- | --- | --- | --- | --- |
| 4.2 | 17 | 7.66 | 8.22 | 4 | 0.58 | – | – | – | – | CC[C@@H]1C[C@]1(NC(=O)[C@@H]1C[C@@H](Oc2nccc3cc(OC)ccc23)CN1C(=O)[C@@H](NC(=O)OC(C)(C)C)C(C)(C)C)C(=O)NS(=O)(=O)C1CC1 | > 100000 | – | – | – | – | – | – | – | – | – |
| – | – | 5.70 | 6.61 | – | – | BLD | BLD | – | – | C=C[C@@H]1C[C@]1(NC(=O)[C@@H]1C[C@@H](Oc2nccc3cc(OC)ccc23)CN1C(=O)[C@@H](NC(=O)OC(C)(C)C)C(C)(C)C)C(=O)O | > 100000 | – | – | – | – | – | – | – | – | – |
| 0.67 | 49 | 7.15 | 8.05 | 3 | 0.13 | – | – | – | – | C=C[C@@H]1C[C@]1(NC(=O)[C@@H]1C[C@@H](Oc2nccc3cc(OC)ccc23)CN1C(=O)[C@@H](NC(=O)O[C@H]1CCOC1)C(C)(C)C)C(=O)NS(=O)(=O)C1CC1 | > 100000 | – | – | – | – | – | – | – | – | – |
| 2.2 | 6 | 7.60 | 9.00 | 9 | 3.74 | – | – | 2.36 | 51260 | C=C[C@@H]1C[C@]1(NC(=O)[C@@H]1C[C@@H](Oc2nccc3c(OC)cccc23)CN1C(=O)[C@@H](NC(=O)OC(C)(C)C)C(C)(C)C)C(=O)NS(=O)(=O)C1CC1 | > 100000 | – | – | – | – | – | – | – | – | – |
| – | – | 6.93 | 7.06 | – | – | – | – | 1.46 | 69560 | C=C[C@@H]1C[C@]1(NC(=O)[C@@H]1C[C@@H](Oc2nccc3cc(F)ccc23)CN1C(=O)[C@@H](NC(=O)OC(C)(C)C)C(C)(C)C)C(=O)NS(=O)(=O)C1CC1 | > 100000 | – | – | – | – | – | – | – | – | – |

| Compound | half-life [1] [h] | clearance [2] [mL/min/kg] | pEC50 [3] | pIC50 [4] | bioavailability [6] [%] | AUC [7] [µM·h] | AUC [8] | Drug uptake ([9]; BLD = below limit of detection) | AUC at 4 h [10] [µM·h] | Drug uptake [9] [ng] | CC50 [5] [nM] | concentration at 8 h [11] [nM] | concentration at 8 h [12] [nM] | concentration at 4 h [13] [nM] | concentration at 4 h [14] [nM] | half-life at 3 µM [15] [h] | clearance [16] [mL/min/kg] | half-life [17] [h] | AUC [18] [µM·h] | AUC [19] [µM·h] |
| --- | --- | --- | --- | --- | --- | --- | --- | --- | --- | --- | --- | --- | --- | --- | --- | --- | --- | --- | --- | --- |
| C=C[C@@H]1C[C@]1(NC(=O)[C@@H]1C[C@@H](Oc2cc(-c3ccccc3)nc3cc(OC)ccc23)CN1C(=O)[C@@H](NC(=O)OC(C)(C)C)C(C)(C)C)C(=O)NS(=O)(=O)C1CC1 | 1 | 55 | 8.40 | 9.00 | – | 0.577 | – | – | 0.077 | 7850 | – | 4 | 600 | 5800 | 580 | 2.83 | 16 | 0.6 | 2 | 0.73 |
